In ChEMBL document CHEMBL2203262, “The design and synthesis of indazole and pyrazolopyridine based glucokinase activators for the treatment of type 2 diabetes mellitus” (Bioorg Med Chem Lett, 2012):
In brackets after ≈: the same amount, converted by molar mass.

What was measured:
[1] = Passive permeability of the compound in dog RRCK cells; assay type: ADME, cell-based, Canis lupus familiaris, MDCKII-LE; conditions: MDCK, read-out: permeability
How it was run: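 Passive permeability measured in the RRCK cell line; reported as 10^-6 cm/s.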

[2] = Kinetic solubility of the compound; assay type: physicochemical; conditions: read-out: Kinetic_solubility
[3] = Intrinsic clearance of the compound in human liver microsomes; assay type: ADME, Microsome; conditions: read-out: CLH
How it was run: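 Human liver microsomal stability; intrinsic clearance expressed as ml/min/kg.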

[4] = target: T1, Hexokinase-4 (Homo sapiens, UniProt P35557); assay: Activation of recombinant human glucokinase assessed measuring rate of glucose 6-phosphate formation using G6PDH/NADP coupling
T1 sequence (P35557 whole entry): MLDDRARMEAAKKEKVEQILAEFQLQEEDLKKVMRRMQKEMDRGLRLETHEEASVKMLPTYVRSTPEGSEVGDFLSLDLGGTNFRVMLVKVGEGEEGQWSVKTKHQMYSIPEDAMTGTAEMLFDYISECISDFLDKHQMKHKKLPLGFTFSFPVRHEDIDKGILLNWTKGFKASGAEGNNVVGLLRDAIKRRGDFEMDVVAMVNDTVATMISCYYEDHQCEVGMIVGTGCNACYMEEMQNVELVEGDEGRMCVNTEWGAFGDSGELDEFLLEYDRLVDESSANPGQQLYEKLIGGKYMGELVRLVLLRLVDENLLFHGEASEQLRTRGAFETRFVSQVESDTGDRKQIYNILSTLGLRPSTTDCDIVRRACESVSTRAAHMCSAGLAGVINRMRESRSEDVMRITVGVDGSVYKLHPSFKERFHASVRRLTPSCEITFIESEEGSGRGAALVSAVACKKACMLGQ

[5] = Lipophilicity, log D of the compound by shake flask method; assay type: physicochemical; conditions: octanol/water
[6] = test system: Rattus norvegicus; assay: Toxicity in Sprague-Dawley rat assessed as hypoglycemia at 10 to 250 mg/kg, po; assay type: organism-based; design: dose 10-250 mg/kg, route oral; conditions: in vivo
How it was run: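 Oral glucose tolerance test in overnight-fasted Sprague-Dawley rats. Single oral dose of 10–250 mg/kg (suspension in 30% sulfobutylether/water) given at t = −60 min, then 2 g/kg glucose orally at t = 0. Hypoglycemia defined as blood glucose <60 mg/dL. n = 7/group.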

[7] = test system: Rattus norvegicus; assay: Antidiabetic activity in Sprague-Dawley rat assessed as reduction of plasma glucose AUC excursion at 250 mg/kg, po by oral glucose tolerance test; assay type: functional; design: scale not given: the % may be the effect or the level left
How it was run: (§1)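 Sprague-Dawley rats fasted overnight, dosed orally at t = −60 min with 10, 25, 100 or 250 mg/kg as suspension in 30% sulfobutylether/water. Oral glucose challenge 2 g/kg at t = 0 min.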

[8] = test system: Rattus norvegicus; assay: Antidiabetic activity in po dosed Sprague-Dawley rat assessed as reduction of plasma glucose AUC excursion by oral glucose tolerance test; assay type: functional, organism-based; how it was run: as §1
[9] = Fraction unbound in human plasma; assay type: ADME, cell-free
[10] = Fraction unbound in rat plasma; assay type: ADME, cell-free
[11] = Drug excretion in Wistar-Han rat urine at 1 mg/kg, iv; assay type: ADME, organism-based; design: dose 1 mg/kg, route intravenous; conditions: read-out: Drug excretion
[12] = Oral bioavailability in Wistar-Han rat at 5 mg/kg; assay type: ADME, organism-based; conditions: in vivo
[13] = AUC in Wistar-Han rat at 5 mg/kg, po; assay type: ADME, organism-based; design: dose 5 mg/kg, route oral; conditions: plasma
How it was run: (§2)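 Pharmacokinetics in Wistar-Han rats, n = 3 animals per group. Intravenous dosing was at 1 mg/kg, and oral dosing was at 5 mg/kg. Plasma AUC, Cmax, t1/2, clearance, Vdss and oral bioavailability were derived. Urine was collected after the i.v. dose to assess renal excretion.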

[14] = Half life in Wistar-Han rat at 5 mg/kg, po; assay type: ADME, organism-based; design: dose 5 mg/kg, route oral; conditions: in vivo
[15] = Cmax in Wistar-Han rat at 5 mg/kg, po; assay type: ADME, organism-based; design: dose 5 mg/kg, route oral; conditions: in vivo
[16] = Clearance in Wistar-Han rat at 1 mg/kg, iv; assay type: ADME, organism-based; design: dose 1 mg/kg, route intravenous; conditions: in vivo
How it was run: (§3)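 Wistar-Han rats, n = 3 animals/group. Single intravenous dose of 1 mg/kg; plasma pharmacokinetic parameters determined.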

[17] = Volume of distribution at steady state in Wistar-Han rat at 1 mg/kg, iv; assay type: ADME, organism-based; design: dose 1 mg/kg, route intravenous; conditions: in vivo, read-out: Vdss; how it was run: as §3
[18] = Half life in Wistar-Han rat at 1 mg/kg, iv; assay type: ADME, organism-based; design: dose 1 mg/kg, route intravenous; conditions: in vivo; how it was run: as §3
[19] = AUC in Wistar-Han rat at 1 mg/kg, iv; assay type: ADME, organism-based; design: dose 1 mg/kg, route intravenous; conditions: plasma; how it was run: as §2
[20] = Cmax in Wistar-Han rat at 1 mg/kg, iv; assay type: ADME, organism-based; design: dose 1 mg/kg, route intravenous; conditions: in vivo; how it was run: as §3
[21] = target: Voltage-gated inwardly rectifying potassium channel KCNH2 (Homo sapiens, UniProt Q12809); assay: Inhibition of human ERG by patch clamp assay
[22] = Genotoxicity in micronucleus
[23] = test system: INS1; assay: Increase of glucose-stimulated insulin secretion in rat INS-1 cells
[24] = test system: Salmonella typhimurium; assay: Genotoxicity in Salmonella typhimurium by Ames test; assay type: toxicity, organism-based; conditions: salmonella enterica subsp. enterica serovar typhimurium
[25] = target: T2, Hexokinase-4 (Rattus norvegicus, UniProt P17712); assay: Activation of recombinant rat glucokinase assessed measuring rate of glucose 6-phosphate formation using G6PDH/NADP coupling
T2 sequence (P17712 whole entry): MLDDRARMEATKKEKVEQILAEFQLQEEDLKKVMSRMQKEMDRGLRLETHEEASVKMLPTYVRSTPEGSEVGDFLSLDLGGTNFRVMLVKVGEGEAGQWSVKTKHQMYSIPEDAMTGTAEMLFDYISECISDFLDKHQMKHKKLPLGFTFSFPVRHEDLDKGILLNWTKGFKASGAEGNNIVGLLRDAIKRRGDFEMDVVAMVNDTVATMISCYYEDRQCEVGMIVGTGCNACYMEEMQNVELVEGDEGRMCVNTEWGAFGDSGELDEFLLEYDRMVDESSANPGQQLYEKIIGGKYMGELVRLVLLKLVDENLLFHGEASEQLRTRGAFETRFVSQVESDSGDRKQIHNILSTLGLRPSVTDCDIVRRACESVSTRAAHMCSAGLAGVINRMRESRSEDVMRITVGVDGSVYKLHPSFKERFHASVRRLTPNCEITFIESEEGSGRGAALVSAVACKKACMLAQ
How it was run: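 Recombinant rat glucokinase; glucose 6-phosphate formation rate followed by G6PDH/NADP coupling. Matrix format: activator at 22 concentrations (0 to 100 µM range as printed) × 16 glucose concentrations (0 to 100 mM). Nonessential activator model fitted; EC50 = concentration giving half-maximal reduction in glucose Km.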

Chain of Voltage-gated inwardly rectifying potassium channel KCNH2 (Q12809 whole entry): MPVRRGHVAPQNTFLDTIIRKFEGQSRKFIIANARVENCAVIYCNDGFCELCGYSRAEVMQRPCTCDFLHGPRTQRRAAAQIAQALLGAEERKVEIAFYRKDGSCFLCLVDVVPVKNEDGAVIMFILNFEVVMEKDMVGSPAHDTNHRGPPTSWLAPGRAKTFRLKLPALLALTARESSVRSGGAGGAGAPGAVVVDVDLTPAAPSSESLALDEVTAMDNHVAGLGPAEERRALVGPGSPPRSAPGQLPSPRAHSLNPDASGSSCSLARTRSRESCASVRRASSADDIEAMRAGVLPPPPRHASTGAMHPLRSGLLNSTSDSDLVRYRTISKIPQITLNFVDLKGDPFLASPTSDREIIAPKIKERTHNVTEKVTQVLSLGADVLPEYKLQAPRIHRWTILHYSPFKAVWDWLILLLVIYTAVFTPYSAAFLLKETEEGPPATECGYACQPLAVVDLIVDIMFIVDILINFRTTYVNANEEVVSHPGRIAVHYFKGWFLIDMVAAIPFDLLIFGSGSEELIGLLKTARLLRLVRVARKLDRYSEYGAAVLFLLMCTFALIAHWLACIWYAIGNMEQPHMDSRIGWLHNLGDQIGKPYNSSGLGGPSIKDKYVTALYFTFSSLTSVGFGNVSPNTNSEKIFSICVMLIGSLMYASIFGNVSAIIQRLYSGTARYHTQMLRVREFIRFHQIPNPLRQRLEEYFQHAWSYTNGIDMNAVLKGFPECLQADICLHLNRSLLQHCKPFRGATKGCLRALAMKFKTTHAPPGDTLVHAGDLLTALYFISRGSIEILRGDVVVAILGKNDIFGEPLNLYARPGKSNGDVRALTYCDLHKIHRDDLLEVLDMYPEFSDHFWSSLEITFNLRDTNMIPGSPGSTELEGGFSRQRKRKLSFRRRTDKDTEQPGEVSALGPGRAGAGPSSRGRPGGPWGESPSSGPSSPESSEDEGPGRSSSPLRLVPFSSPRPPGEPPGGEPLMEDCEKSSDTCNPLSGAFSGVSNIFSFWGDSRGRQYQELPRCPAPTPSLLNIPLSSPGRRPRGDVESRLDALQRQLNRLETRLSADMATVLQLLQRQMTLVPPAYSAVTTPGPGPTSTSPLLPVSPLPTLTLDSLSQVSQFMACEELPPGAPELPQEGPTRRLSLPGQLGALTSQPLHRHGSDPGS

CCCn1cc2c(Oc3ccc(S(C)(=O)=O)cc3)cc(C(=O)Nc3cnc(C)cn3)cc2n1
Papp [1]: 14.2 ×10⁻⁶ cm/s | solubility kinetic [2]: 2.3 µM (≈ 1.07 µg/mL) | CLint scaled [3]: < 8 mL/min/kg | EC50 [4]: 310 nM

Cc1cnc(NC(=O)c2cc(Oc3cnc(C(=O)N(C)C)cn3)c3cc(C)nn3c2)cn1
Papp [1]: 17 ×10⁻⁶ cm/s | solubility kinetic [2]: 123 µM (≈ 53.2 µg/mL) | logD [5]: 1.87 | CLint scaled [3]: 13.7 mL/min/kg | EC50 [4]: 620 nM

Cc1cnc(NC(=O)c2cc(Oc3cnc(C(=O)N4CCC4)c(F)c3)c3cn(C)nc3c2)cn1
Papp [1]: 11.9 ×10⁻⁶ cm/s | solubility kinetic [2]: 70 µM (≈ 32.3 µg/mL) | CLint scaled [3]: < 8 mL/min/kg | EC50 [4]: 340 nM

CCn1cc2c(Oc3ccc(S(C)(=O)=O)cc3)cc(C(=O)Nc3cnc(C)cn3)cc2n1
Papp [1]: 13.4 ×10⁻⁶ cm/s | solubility kinetic [2]: 2.1 µM (≈ 0.948 µg/mL) | CLint scaled [3]: < 8 mL/min/kg | EC50 [4]: 770 nM

Cc1cnc(NC(=O)c2cc(Oc3ccc(S(=O)(=O)C4CC4)cc3)c3cn(C)nc3c2)cn1
Papp [1]: 17.8 ×10⁻⁶ cm/s | solubility kinetic [2]: 73 µM (≈ 33.8 µg/mL) | CLint scaled [3]: < 8 mL/min/kg | EC50 [4]: 510 nM

Cc1cnc(NC(=O)c2cc(Oc3ccc(S(N)(=O)=O)cc3)c3cn(C)nc3c2)cn1
EC50 [4]: 2320 nM

Cc1cnc(NC(=O)c2cc(Oc3cnc(C(=O)N(C)C)c(F)c3)c3cn(C)nc3c2)cn1
Papp [1]: 20.2 ×10⁻⁶ cm/s | solubility kinetic [2]: 328 µM (≈ 147 µg/mL) | CLint scaled [3]: < 8 mL/min/kg | EC50 [4]: 400 nM

Cc1cnc(NC(=O)c2cc(Oc3ccc(C(=O)N(C)C)cc3)c3cn(C)nc3c2)cn1
Papp [1]: 14.6 ×10⁻⁶ cm/s | solubility kinetic [2]: 351 µM (≈ 151 µg/mL) | CLint scaled [3]: 12.3 mL/min/kg

CCn1cc2c(Oc3cnc(C(=O)N4CCC4)c(F)c3)cc(C(=O)Nc3cnc(C)cn3)cc2n1
Activity [6]: Non-toxic | Activity [7]: 22% | Activity [8]: Dose-dependent effect | fraction unbound [9]: 0.2 | fraction unbound [10]: 0.18 | dose excreted [11]: < 1% | bioavailability [12]: 69% | AUC [13]: 5440 ng·h/mL | half-life [14]: 2.6 h | Cmax [15]: 1490 ng/mL | clearance [16]: 10.5 mL/min/kg | Vd [17]: 0.61 L/kg | half-life [18]: 1 h | AUC [19]: 1580 ng·h/mL | Cmax [20]: 1820 ng/mL | IC50 [21]: > 300000 nM | Activity [22]: Non-toxic | EC50 [23]: 170 nM | Activity [24]: Non-toxic | EC50 [25]: 350 nM | Papp [1]: 16.3 ×10⁻⁶ cm/s | solubility kinetic [2]: 84.8 µM (≈ 40.3 µg/mL) | logD [5]: 2.01 | CLint scaled [3]: < 8 mL/min/kg | EC50 [4]: 120 nM

Cc1cnc(NC(=O)c2cc(Oc3ccc(S(C)(=O)=O)cc3)c3cn(CCO)nc3c2)cn1
Papp [1]: 6.3 ×10⁻⁶ cm/s | solubility kinetic [2]: 24.4 µM (≈ 11.4 µg/mL) | CLint scaled [3]: < 8.9 mL/min/kg | EC50 [4]: 1540 nM

CCS(=O)(=O)c1ccc(Oc2cc(C(=O)Nc3cnc(C)cn3)cc3nn(C)cc23)cc1
Papp [1]: 10.6 ×10⁻⁶ cm/s | solubility kinetic [2]: 69 µM (≈ 31.2 µg/mL) | CLint scaled [3]: < 8 mL/min/kg | EC50 [4]: 980 nM

Cc1cnc(NC(=O)c2cc(Oc3ccc(S(=O)(=O)N(C)C)cc3)c3cn(C)nc3c2)cn1
Papp [1]: 13.6 ×10⁻⁶ cm/s | solubility kinetic [2]: 134 µM (≈ 62.5 µg/mL) | CLint scaled [3]: < 8 mL/min/kg | EC50 [4]: 440 nM

Cc1cnc(NC(=O)c2cc(Oc3cnc(C(=O)N(C)C)cn3)c3cc(C)oc3c2)cn1
logD [5]: 2.16 | CLint scaled [3]: < 8 mL/min/kg

CCn1cc2c(Oc3cnc(C(=O)N(C)C)c(F)c3)cc(C(=O)Nc3cnc(C)cn3)cc2n1
Papp [1]: 13.8 ×10⁻⁶ cm/s | solubility kinetic [2]: 367 µM (≈ 170 µg/mL) | logD [5]: 1.8 | CLint scaled [3]: 10.4 mL/min/kg | EC50 [4]: 230 nM

Cc1cnc(NC(=O)c2cc(Oc3ccc(S(C)(=O)=O)cc3)c3cn(C)nc3c2)cn1
Papp [1]: 20.4 ×10⁻⁶ cm/s | solubility kinetic [2]: 454 µM (≈ 199 µg/mL) | CLint scaled [3]: < 8 mL/min/kg | EC50 [4]: 1930 nM

Cc1cnc(NC(=O)c2cc(Oc3cnc(C(=O)N(C)C)nc3)c3cn(C)nc3c2)cn1
Papp [1]: 11.5 ×10⁻⁶ cm/s | solubility kinetic [2]: 446 µM (≈ 193 µg/mL) | CLint scaled [3]: < 8 mL/min/kg | EC50 [4]: 910 nM

Cc1cnc(NC(=O)c2cc(Oc3ccc(S(C)(=O)=O)cc3)c3cn(C4CC4)nc3c2)cn1
Papp [1]: 15.5 ×10⁻⁶ cm/s | solubility kinetic [2]: 0.5 µM (≈ 0.232 µg/mL) | CLint scaled [3]: < 8 mL/min/kg | EC50 [4]: 2030 nM

CNS(=O)(=O)c1ccc(Oc2cc(C(=O)Nc3cnc(C)cn3)cc3nn(C)cc23)cc1
solubility kinetic [2]: 27 µM (≈ 12.2 µg/mL) | CLint scaled [3]: < 8.6 mL/min/kg

Cc1cnc(NC(=O)c2cc(Oc3cnc(C(=O)N(C)C)cn3)c3cn(C)nc3c2)cn1
Papp [1]: 20.8 ×10⁻⁶ cm/s | solubility kinetic [2]: 192 µM (≈ 83 µg/mL) | logD [5]: 0.83 | CLint scaled [3]: < 8.5 mL/min/kg | EC50 [4]: 990 nM
